≈ marks a conversion by molar mass, not a printed value. Calls of active or inactive are those of the source. No cut-off for these calls is given here.
What was measured:
[1] = Fraction unbound in Wistar rat plasma at 0.2 mg/kg, iv as bolus dose or 0.5 mg/kg, po via gavage measured over 6 hrs; type: ADME, organism-based
[2] = Oral bioavailability in Wistar rat at 0.5 mg/kg via gavage measured over 6 hrs; type: ADME, organism-based; conditions: in vivo
[3] = Efflux ratio of permeability in human Caco2 cells at 1 uM after 2 hrs by Transwell assay; type: ADME, cell-based; conditions: Caco-2
[4] = Inhibition of CYP450 (unknown origin); type: ADME, Homo sapiens
[5] = target: T1, Cyclin-dependent kinase 8 (Homo sapiens, UniProt P49336); experiment: Inhibition of CDK8 in human LS174T cells expressing beta-catenin mutant assessed as suppression of WNT pathway by luciferase reporter gene assay; type: cell-based
Target sequence in this assay (P49336 whole entry, looked up, change not shown): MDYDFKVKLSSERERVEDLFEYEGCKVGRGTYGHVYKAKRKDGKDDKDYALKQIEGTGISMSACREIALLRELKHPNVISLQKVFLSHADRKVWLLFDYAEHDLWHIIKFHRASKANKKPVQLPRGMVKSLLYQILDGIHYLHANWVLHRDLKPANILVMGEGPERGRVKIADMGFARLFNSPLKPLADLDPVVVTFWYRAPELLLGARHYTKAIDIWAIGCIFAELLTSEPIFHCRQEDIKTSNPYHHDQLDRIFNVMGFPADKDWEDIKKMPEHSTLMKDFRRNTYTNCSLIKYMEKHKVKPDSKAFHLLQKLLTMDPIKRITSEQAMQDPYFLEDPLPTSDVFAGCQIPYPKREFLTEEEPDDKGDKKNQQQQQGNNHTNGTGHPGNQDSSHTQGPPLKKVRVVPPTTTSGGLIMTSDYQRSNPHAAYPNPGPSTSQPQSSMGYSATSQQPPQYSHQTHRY

[6] = Plasma clearance in Wistar rat at 0.2 mg/kg, iv as bolus dose or 0.5 mg/kg, po via gavage measured over 6 hrs; type: ADME, organism-based
[7] = Thermodynamic solubility of the compound in PBS at pH 7.4; type: physicochemical; conditions: read-out: Therm_solubility
Mus musculus [8] = experiment: Toxicity in NCr athymic mouse xenografted with human SW620 cells assessed as effect on body weight at 100 mg/kg, po qd administered for 16 days; type: organism-based, SW-620; conditions: in vivo, 384 h
In short: (§1)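 Female NCr athymic mice bearing SW620 colorectal xenografts received oral treatment for 16 days. Body weights were recorded and expressed as % of day 0 values.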

[9] = Volume of distribution at steady state in Beagle dog at 0.2 mg/kg, iv as bolus dose or 0.5 mg/kg, po via gavage measured over 48 hrs; type: ADME, organism-based, Canis lupus familiaris; conditions: in vivo, read-out: Vdss
Mus musculus [10] = experiment: In vivo inhibition of CDK8-mediated STAT1 phosphorylation at Ser727 in human SW620 cells xenografted in NCr athymic mouse at 100 mg/kg, po qd administered for 16 days measured 2 to 24 hrs post last dose by immunoassay; type: functional, organism-based; conditions: SW-620
In short: (§2)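 SW620 xenografts in female NCr athymic mice were dosed orally for 16 days. Phospho-STAT1 Ser727 was measured by Luminex immunoassay, normalized to total STAT1 and expressed as % of vehicle controls at each time point (2 h to 24 h after dosing).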

Mus musculus [11] = experiment: Toxicity in NCr athymic mouse xenografted with human SW620 cells assessed as drug tolerance at 100 mg/kg, po qd administered for 16 days; type: organism-based, SW-620; conditions: in vivo, 384 h; in short: as §1
[12] = Volume of distribution at steady state in NMRI mouse at 0.2 mg/kg, iv as bolus dose or 0.5 mg/kg, po via gavage measured over 6 hrs; type: ADME, organism-based; conditions: in vivo, read-out: Vdss
[13] = Apparent permeability from apical to basolateral side in human Caco2 cells at 1 uM after 2 hrs by Transwell assay; type: ADME, cell-based; conditions: Caco-2
[14] = target: T1, Cyclin-dependent kinase 8; experiment: Inhibition of CDK8 in human PA1 cells assessed as suppression of WNT3a ligand-induced WNT pathway by luciferase reporter gene assay; type: cell-based, PA-1
Target sequence in this assay (P49336 whole entry): as the sequence (P49336 whole entry, looked up, change not shown) above

[15] = target: T1, Cyclin-dependent kinase 8; experiment: Inhibition of CDK8 in human SW620 cells assessed as decrease in STAT1 phosphorylation at Ser727; type: cell-based, SW-620
Target sequence in this assay (P49336 whole entry): as the sequence (P49336 whole entry, looked up, change not shown) above

hERG (KCNH2) = hERG (KCNH2) (Homo sapiens, UniProt Q12809); experiment: Inhibition of human ERG at 10 uM relative to control
Chain of hERG (KCNH2) (Q12809 whole entry): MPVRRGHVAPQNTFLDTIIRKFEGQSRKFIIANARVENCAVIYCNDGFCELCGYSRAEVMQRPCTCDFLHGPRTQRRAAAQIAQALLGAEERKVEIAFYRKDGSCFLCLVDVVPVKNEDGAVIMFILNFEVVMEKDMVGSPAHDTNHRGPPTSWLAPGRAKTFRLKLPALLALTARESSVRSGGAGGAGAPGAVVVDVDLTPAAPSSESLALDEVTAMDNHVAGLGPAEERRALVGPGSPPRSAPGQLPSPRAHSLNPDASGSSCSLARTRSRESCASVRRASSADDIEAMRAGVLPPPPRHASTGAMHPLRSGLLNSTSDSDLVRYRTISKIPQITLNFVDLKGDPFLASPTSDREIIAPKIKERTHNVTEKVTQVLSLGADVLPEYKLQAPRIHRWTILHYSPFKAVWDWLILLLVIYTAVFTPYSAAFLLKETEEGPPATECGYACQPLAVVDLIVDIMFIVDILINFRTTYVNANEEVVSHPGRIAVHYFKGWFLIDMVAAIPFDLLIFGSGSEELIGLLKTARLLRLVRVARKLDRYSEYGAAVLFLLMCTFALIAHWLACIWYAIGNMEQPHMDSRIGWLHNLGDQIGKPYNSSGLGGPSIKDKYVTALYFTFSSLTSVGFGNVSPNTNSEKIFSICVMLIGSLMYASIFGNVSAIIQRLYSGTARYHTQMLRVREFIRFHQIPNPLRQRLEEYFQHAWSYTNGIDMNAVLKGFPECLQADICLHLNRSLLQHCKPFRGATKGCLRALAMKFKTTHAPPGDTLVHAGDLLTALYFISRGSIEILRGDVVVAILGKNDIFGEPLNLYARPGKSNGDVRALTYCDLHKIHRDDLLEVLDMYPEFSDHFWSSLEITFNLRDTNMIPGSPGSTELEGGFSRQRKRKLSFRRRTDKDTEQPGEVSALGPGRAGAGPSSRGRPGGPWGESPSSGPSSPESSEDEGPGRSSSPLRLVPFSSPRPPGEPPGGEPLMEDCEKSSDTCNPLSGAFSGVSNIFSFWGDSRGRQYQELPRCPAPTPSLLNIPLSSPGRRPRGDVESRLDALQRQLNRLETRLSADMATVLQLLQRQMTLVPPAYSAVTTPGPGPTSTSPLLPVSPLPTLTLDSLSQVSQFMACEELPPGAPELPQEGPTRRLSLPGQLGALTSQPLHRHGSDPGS

[16] = Intrinsic clearance in rat liver microsomes at 1 uM preincubated for 5 mins followed by NADPH addition measured after 5 to 30 mins by LC-MS/MS analysis; type: ADME; conditions: read-out: CLH
[17] = Fraction unbound in NMRI mouse plasma at 0.2 mg/kg, iv as bolus dose or 0.5 mg/kg, po via gavage measured over 6 hrs; type: ADME, organism-based
[18] = target: Glycogen synthase kinase-3 alpha (Homo sapiens) (UniProt P49840); experiment: Inhibition of GSK-3alpha (unknown origin) at 1 uM relative to control
Chain of Glycogen synthase kinase-3 alpha (Homo sapiens) (P49840 2-483 limits assumed): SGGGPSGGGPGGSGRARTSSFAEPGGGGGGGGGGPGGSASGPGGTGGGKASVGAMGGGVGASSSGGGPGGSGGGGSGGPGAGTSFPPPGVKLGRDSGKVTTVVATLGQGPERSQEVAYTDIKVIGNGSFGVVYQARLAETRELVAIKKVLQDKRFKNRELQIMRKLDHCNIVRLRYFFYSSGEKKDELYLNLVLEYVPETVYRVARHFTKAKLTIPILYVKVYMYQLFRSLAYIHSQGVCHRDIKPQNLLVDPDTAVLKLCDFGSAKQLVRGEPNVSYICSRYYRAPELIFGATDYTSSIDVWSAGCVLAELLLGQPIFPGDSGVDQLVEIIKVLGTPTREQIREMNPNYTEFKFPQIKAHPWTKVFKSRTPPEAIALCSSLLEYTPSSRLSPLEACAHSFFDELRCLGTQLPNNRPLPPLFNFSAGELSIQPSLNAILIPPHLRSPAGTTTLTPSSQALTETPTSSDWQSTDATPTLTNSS

[19] = Antitumor activity against human SW620 cells xenografted in NCr athymic mouse assessed as tumor growth inhibition at 50 mg/kg, po bid administered for 16 days relative to control; type: functional, SW-620
In short: (§3)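 Female NCr athymic mice bearing SW620 human colorectal carcinoma xenografts were dosed orally for 16 days. Growth inhibition was expressed as T/C ratio based on final tumor weights versus vehicle controls.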

[20] = Plasma clearance in NMRI mouse at 0.2 mg/kg, iv as bolus dose or 0.5 mg/kg, po via gavage measured over 6 hrs; type: ADME, organism-based
[21] = Half life in NMRI mouse at 0.2 mg/kg, iv as bolus dose or 0.5 mg/kg, po via gavage; type: ADME, organism-based; conditions: in vivo
Mus musculus [22] = experiment: Toxicity in NCr athymic mouse xenografted with human SW620 cells assessed as body weight loss at 50 mg/kg, po bid administered for 16 days; type: organism-based, SW-620; conditions: in vivo, 384 h; in short: as §1
[23] = Volume of distribution at steady state in Wistar rat at 0.2 mg/kg, iv as bolus dose or 0.5 mg/kg, po via gavage measured over 6 hrs; type: ADME, organism-based; conditions: in vivo, read-out: Vdss
[24] = Thermodynamic solubility of the compound in FaSSIF at pH 6.5; type: physicochemical; conditions: read-out: Therm_solubility
[25] = Half life in Beagle dog at 0.2 mg/kg, iv as bolus dose or 0.5 mg/kg, po via gavage; type: ADME, organism-based, Canis lupus familiaris; conditions: in vivo
[26] = Antitumor activity against human SW620 cells xenografted in NCr athymic mouse assessed as tumor growth inhibition at 100 mg/kg, po qd administered for 16 days relative to control; type: functional, SW-620; in short: as §3
Mus musculus [27] = experiment: Toxicity in NCr athymic mouse xenografted with human SW620 cells assessed as drug tolerance at 50 mg/kg, po bid administered for 16 days; type: organism-based, SW-620; conditions: in vivo, 384 h; in short: as §1
[28] = Thermodynamic solubility of the compound in FeSSIF at pH 5; type: physicochemical; conditions: read-out: Therm_solubility
[29] = Intrinsic clearance in human liver microsomes at 1 uM preincubated for 5 mins followed by NADPH addition measured after 5 to 30 mins by LC-MS/MS analysis; type: ADME; conditions: read-out: CLH
[30] = target: T1, Cyclin-dependent kinase 8; experiment: Inhibition of CDK8 in human 7dF3 cells preincubated for 2 hrs followed by beta-oestradiol addition measured after 24 hrs by luciferase reporter gene assay; type: cell-based
Target sequence in this assay (P49336 whole entry): as the sequence (P49336 whole entry, looked up, change not shown) above

[31] = target: Sodium-dependent dopamine transporter (Homo sapiens, UniProt Q01959); experiment: Displacement of [3H]BTCP from human recombinant dopamine transporter expressed in CHO cells after 120 mins by scintillation counting method; type: cell-based
Chain of Sodium-dependent dopamine transporter (Q01959 whole entry): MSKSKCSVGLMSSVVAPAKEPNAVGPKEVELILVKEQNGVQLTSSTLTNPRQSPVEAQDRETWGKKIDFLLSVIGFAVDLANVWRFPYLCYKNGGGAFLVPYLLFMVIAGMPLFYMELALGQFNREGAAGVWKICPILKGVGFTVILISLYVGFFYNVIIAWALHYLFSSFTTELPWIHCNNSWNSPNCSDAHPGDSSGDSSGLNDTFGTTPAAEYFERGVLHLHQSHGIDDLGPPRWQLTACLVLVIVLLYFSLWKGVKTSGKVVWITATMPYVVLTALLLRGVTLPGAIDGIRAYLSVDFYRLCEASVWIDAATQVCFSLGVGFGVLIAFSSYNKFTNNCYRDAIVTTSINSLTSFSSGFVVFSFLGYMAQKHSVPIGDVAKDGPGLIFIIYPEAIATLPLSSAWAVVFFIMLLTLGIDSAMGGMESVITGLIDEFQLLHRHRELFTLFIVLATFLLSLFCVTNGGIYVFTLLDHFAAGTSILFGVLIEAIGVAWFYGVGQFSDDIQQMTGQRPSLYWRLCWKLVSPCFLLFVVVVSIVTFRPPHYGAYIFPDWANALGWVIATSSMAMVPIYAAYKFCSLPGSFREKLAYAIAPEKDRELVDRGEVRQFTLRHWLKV

[32] = Half life in Wistar rat at 0.2 mg/kg, iv as bolus dose or 0.5 mg/kg, po via gavage; type: ADME, organism-based; conditions: in vivo
[33] = target: T1, Cyclin-dependent kinase 8; experiment: Inhibition of CDK8 in human COLO205 cells expressing APC mutant assessed as suppression of WNT pathway by luciferase reporter gene assay; type: cell-based; conditions: colo 205
Target sequence in this assay (P49336 whole entry, looked up, change not shown): as the sequence (P49336 whole entry, looked up, change not shown) above

[34] = Intrinsic clearance in mouse liver microsomes at 1 uM preincubated for 5 mins followed by NADPH addition measured after 5 to 30 mins by LC-MS/MS analysis; type: ADME; conditions: read-out: CLH
[35] = Plasma clearance in NMRI mouse at 0.2 mg/kg, iv as bolus dose or 0.5 mg/kg, po via gavage measured over 6 hrs relative to hepatic blood flow; type: ADME, organism-based, Liver; conditions: in vivo
[36] = Kinetic solubility of the compound; type: physicochemical; conditions: read-out: Kinetic_solubility
[37] = Oral bioavailability in NMRI mouse at 0.5 mg/kg via gavage measured over 6 hrs measured over 6 hrs; type: ADME, organism-based; conditions: in vivo
Mus musculus [38] = experiment: In vivo inhibition of CDK8-mediated STAT1 phosphorylation at Ser727 in human SW620 cells xenografted in NCr athymic mouse at 50 mg/kg, po bid administered for 16 days measured 2 to 24 hrs post last dose by immunoassay; type: functional, organism-based; conditions: SW-620; in short: as §2
[39] = Fraction unbound in Beagle dog plasma at 0.2 mg/kg, iv as bolus dose or 0.5 mg/kg, po via gavage measured over 48 hrs; type: ADME, organism-based, Canis lupus familiaris
CDK8/Cyclin C = CDK8/Cyclin C (Homo sapiens, UniProt P49336); experiment: Inhibition of Alexa647 tracer binding to full length recombinant human His-tagged CDK8/cyclin C expressed in Baculovirus expression system preincubated for 20 mins followed by tracer addition and incubated in dark for 60 mins by FRET-based Lanthascreen assay
Chain of CDK8/Cyclin C (P49336 whole entry): as the sequence (P49336 whole entry, looked up, change not shown) above
Chain of CDK8/Cyclin C (P24863 whole entry, further chain): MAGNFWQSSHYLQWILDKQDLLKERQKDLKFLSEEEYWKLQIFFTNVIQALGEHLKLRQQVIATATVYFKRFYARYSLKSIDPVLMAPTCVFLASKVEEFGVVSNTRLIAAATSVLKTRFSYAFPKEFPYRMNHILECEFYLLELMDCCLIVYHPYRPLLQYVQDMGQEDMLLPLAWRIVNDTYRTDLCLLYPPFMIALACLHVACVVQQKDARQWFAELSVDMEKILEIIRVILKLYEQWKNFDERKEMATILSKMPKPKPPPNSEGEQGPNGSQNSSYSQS

[40] = Plasma clearance in Beagle dog at 0.2 mg/kg, iv as bolus dose or 0.5 mg/kg, po via gavage measured over 48 hrs relative to hepatic blood flow; type: ADME, organism-based, Canis lupus familiaris, Liver; conditions: in vivo
[41] = Oral bioavailability in Beagle dog at 0.5 mg/kg via gavage measured over 48 hrs; type: ADME, organism-based, Canis lupus familiaris; conditions: in vivo
[42] = Plasma clearance in Beagle dog at 0.2 mg/kg, iv as bolus dose or 0.5 mg/kg, po via gavage measured over 48 hrs; type: ADME, organism-based, Canis lupus familiaris
[43] = Plasma clearance in Wistar rat at 0.2 mg/kg, iv as bolus dose or 0.5 mg/kg, po via gavage measured over 6 hrs relative to hepatic blood flow; type: ADME, organism-based, Liver; conditions: in vivo

- fraction unbound at 6 h [1]: 0.19
- bioavailability [2]: 66%
- efflux ratio at 2 h, 1 µM [3]: 1.5
- IC50 [4]: > 20000 nM
- IC50 [5]: 32 nM
- clearance [6]: 1.5 L/h/kg
- solubility thermodynamic [7]: 0.399 mg/mL (≈ 1170 µM)
- Vd [9]: 1.47 L/kg
- Vd [12]: 0.59 L/kg
- Papp A→B at 2 h, 1 µM [13]: 440 nm/s
- IC50 [14]: 52 nM
- IC50 [15]: 8 nM
- microsomal CLint at 1 µM [16]: < 10 µL/min/mg
- fraction unbound at 6 h [17]: 0.13
- inhibition [18]: > 50%
- clearance [20]: 1.37 L/h/kg
- half-life [21]: 27 min
- Vd [23]: 1.62 L/kg
- solubility thermodynamic [24]: 0.628 mg/mL (≈ 1840 µM)
- half-life [25]: 49.8 min
- solubility thermodynamic [28]: 0.836 mg/mL (≈ 2450 µM)
- microsomal CLint at 1 µM [29]: 45 µL/min/mg
- IC50 [30]: 6.5 nM
- IC50 [31]: 8500 nM
- half-life [32]: 51.6 min
- IC50 [33]: 9 nM
- microsomal CLint at 1 µM [34]: < 10 µL/min/mg
- CL [35]: 22.5%
- solubility kinetic [36]: > 200 µM
- bioavailability [37]: 25%
- fraction unbound at 48 h [39]: 0.5
- IC50 (CDK8/Cyclin C): 2.6 nM
- CL [40]: 53.8%
- bioavailability [41]: 39%
- clearance [42]: 1.35 L/h/kg
- CL [43]: 34.6%
SMILES: Cc1n[nH]c2ncc(C(=O)N3CCC[C@H]3c3ccc(Cl)cc3)cc12
- Activity (Mus musculus [8]): Non-Toxic
- inhibition (Mus musculus [10]): Active
- Activity (Mus musculus [11]): Non-Toxic
- inhibition at 10 µM (hERG (KCNH2)): 18%
- T/C [19]: 49%
- Activity (Mus musculus [22]): Non-Toxic
- T/C [26]: 57%
- Activity (Mus musculus [27]): Non-Toxic
- inhibition (Mus musculus [38]): Active

From ChEMBL document CHEMBL3853318, “Structure-Based Optimization of Potent, Selective, and Orally Bioavailable CDK8 Inhibitors Discovered by High-Throughput Screening” (J Med Chem, 2016)
